Results from ChEMBL document CHEMBL1800033, “Refining the eosinophil cationic protein antibacterial pharmacophore by rational structure minimization” (J Med Chem, 2011).
In brackets after ≈: the same amount, converted by molar mass. Activity calls are given as the source filed them. The calls are words filed in the database; no cut-off is given here. Where a SMILES comes first, the peptide text is derived from it. [ ]: non-standard residue; d: D form. Ahx = NCCCCCC(=O)O

Columns and labels:
[1] = Induction of membrane damage in DOPC/DOPG large unilamellar vesicles model after 1 hr by leakage fluorescence assay; format: physicochemical; conditions: read-out: ED50 (the source's name)
[2] = tested on: Staphylococcus aureus; assay: Bactericidal activity against Staphylococcus aureus ATCC 502A after over night incubation; format: functional; conditions: read-out: MIC100
How it was run: (§1)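 Overnight LB cultures (37 °C) diluted to about 5 × 10^5 CFU/mL; peptides in 10 mM sodium phosphate pH 7.5, serially diluted 10 to 0.2 μM, incubated with bacteria 4 h, then plated and grown overnight at 37 °C; MIC from two independent experiments, triplicate per concentration.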

[3] = tested on: Enterococcus faecium; assay: Bactericidal activity against Enterococcus faecium ATCC 19434 after over night incubation; format: functional; conditions: read-out: MIC100; how it was run: as §1
[4] = tested on: Lipopolysaccharide (LPS); assay: Displacement of BODIPY TR cadaverine from Escherichia coli serotype 0111:B4 lipopolysaccharide by fluorescent displacement assay
How it was run: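 Bodipy TR cadaverine displacement: protein or peptide aliquots added to a stirred mix of LPS (10 μg/mL) and probe (10 μM) in 5 mM Hepes pH 7.5; fluorescence followed, effective displacement value (ED50) calculated.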

[5] = tested on: Pseudomonas sp.; assay: Bactericidal activity against Pseudomonas sp. ATCC 15915 after over night incubation; format: functional; conditions: read-out: MIC100; how it was run: as §1
[6] = Toxicity in human RBC assessed as hemolytic activity after 4 hrs; format: cell-based, Erythrocyte; conditions: human red blood cells (RBC)
How it was run: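 Fresh human RBCs washed thrice in PBS (35 mM phosphate, 0.15 M NaCl, pH 7.4), 2 × 10^7 cells/mL, incubated with peptide 4 h at 37 °C; supernatant A570 read, 100% lysis set by 10 s sonication; HC50 from sigmoidal fit.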

[7] = tested on: Micrococcus luteus; assay: Bactericidal activity against Micrococcus luteus ATCC 7468 after over night incubation; format: functional; conditions: read-out: MIC100; how it was run: as §1
[8] = tested on: Escherichia coli; assay: Bactericidal activity against Escherichia coli BL2 after over night incubation; format: functional; conditions: read-out: MIC100; how it was run: as §1
[9] = tested on: Acinetobacter baumannii; assay: Bactericidal activity against Acinetobacter baumannii ATCC 15308 after over night incubation; format: functional; conditions: read-out: MIC100; how it was run: as §1
[10] = tested on: Escherichia coli; assay: Antibacterial activity against Escherichia coli assessed as concentration required to cause minimum agglutination behavior after overnight incubation; format: functional
How it was run: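 E. coli grown at 37 °C to mid-exponential phase (OD600 0.6), pelleted, resuspended in Tris-HCl, 0.15 M NaCl, pH 7.5 to A600 of 10; suspension incubated with peptide at 0.1–10 μM, 25 °C overnight; agglutination scored by visual inspection, reported as minimal agglutinating concentration.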

[11] = Induction of membrane damage in DOPC/DOPG large unilamellar vesicles model at <10 uM after 1 hr by leakage fluorescence assay; format: physicochemical
[12] = tested on: Lipopolysaccharide (LPS); assay: Displacement of BODIPY TR cadaverine from Escherichia coli serotype 0111:B4 lipopolysaccharide at <10 uM by fluorescent displacement assay

Work on CC[C@H](C)[C@H](NC(=O)[C@H](C)NC(=O)[C@H](Cc1ccccc1)NC(=O)[C@H](Cc1c[nH]c2ccccc12)NC(=O)[C@H](CCC(N)=O)NC(=O)[C@H](C)N)C(=O)N[C@@H](CCC(N)=O)C(=O)N[C@@H](Cc1cnc[nH]1)C(=O)NCCCCCC(=O)N[C@@H](CO)C(=O)N[C@H](C(=O)N[C@H](C(=O)N[C@@H](C)C(=O)N[C@@H](CCSC)C(=O)N[C@@H](CCCNC(=N)N)C(=O)N[C@@H](C)C(=O)N[C@H](C(=O)N[C@@H](CC(N)=O)C(=O)N[C@@H](CC(N)=O)C(=O)N[C@@H](Cc1ccc(O)cc1)C(=O)N[C@@H](CCCNC(=N)N)C(=O)N[C@@H](Cc1c[nH]c2ccccc12)C(=O)N[C@@H](CCCNC(=N)N)C(=O)O)[C@@H](C)CC)[C@@H](C)CC)[C@@H](C)O (H-AQWFAIQH[Ahx]STIAMRAINNYRWR-OH) yielded an EC50 [1] of 1.63 µM, an MIC [2] of 1.1 µM (≈ 3.13 µg/mL) and an MIC [3] of over 10 µM. It also gave an ED50 [4] of 1.95 µM, an MIC [5] of 3.5 µM (≈ 9.97 µg/mL) and an HC50 at 4 h [6] of 14.4 µM. The MIC [7] was over 10 µM, the MIC [8] was 1.5 µM (≈ 4.27 µg/mL) and the MIC [9] was 7 µM (≈ 19.9 µg/mL).
“H-AQWFAIQHISLNPPRSTIAMRAINNYRWRSKNQNTFLR-OH” gave an EC50 [1] of 0.4 µM, an MIC [2] of 0.7 µM and an MIC [3] of 1.5 µM. The ED50 [4] was 1.58 µM, the MIC [5] was 1.5 µM and the HC50 at 4 h [6] was 10.5 µM. The MIC [7] was 1.5 µM, the MIC [8] was 0.45 µM and the Activity [10] was under 1 µM. For the same compound, the MIC [9] was 0.88 µM.
Compound H-TIAMRAINNYRWRSKNQNTFLR-OH has an EC50 [1] of 1.25 µM, an MIC [2] of 1.5 µM and an MIC [3] of 7 µM. The ED50 [4] was 1.52 µM, the MIC [5] was 7 µM and the HC50 at 4 h [6] was 18.7 µM. It also gave an MIC [7] of 7 µM, an MIC [8] of 7 µM and an MIC [9] of 1.1 µM.
Work on H-AQWFAIQHISLNPPRSTIAMRAINNYRWR-OH yielded an EC50 [1] of 0.74 µM, an MIC [2] of 0.7 µM and an MIC [3] of 1.5 µM. It also gave an ED50 [4] of 2.43 µM, an MIC [5] of 3.5 µM and an HC50 at 4 h [6] of 10.3 µM. The MIC [7] was 3.5 µM, the MIC [8] was 1.5 µM and the Activity [10] was under 1 µM. The MIC [9] was 1.5 µM.
For H-ISLNPPRSTIAMRAINNYRWRSKNQNTFLR-OH, the EC50 [1] was 0.76 µM, the MIC [2] was 1.5 µM and the MIC [3] was 3.5 µM. The ED50 [4] was 6.13 µM, the MIC [5] was 1.5 µM and the HC50 at 4 h [6] was 10.5 µM. For the same compound, the MIC [7] was 3.5 µM, the MIC [8] was 1.5 µM and the MIC [9] was 3.5 µM.
For CC[C@H](C)[C@H](NC(=O)[C@H](C)NC(=O)[C@H](CCCNC(=N)N)NC(=O)[C@H](CCSC)NC(=O)[C@H](C)NC(=O)[C@@H](NC(=O)[C@@H](NC(=O)[C@H](CO)NC(=O)CCCCCNC(=O)[C@H](Cc1cnc[nH]1)NC(=O)[C@H](CCC(N)=O)NC(=O)[C@@H](NC(=O)[C@H](C)NC(=O)[C@H](Cc1ccccc1)NC(=O)[C@H](Cc1c[nH]c2ccccc12)NC(=O)[C@H](CCC(N)=O)NC(=O)[C@H](C)N)[C@@H](C)CC)[C@@H](C)O)[C@@H](C)CC)C(=O)N[C@@H](CC(N)=O)C(=O)O (H-AQWFAIQH[Ahx]STIAMRAIN-OH), the MIC [2] was over 10 µM, the MIC [3] was over 10 µM and the ED50 [4] was 5.13 µM. The MIC [5] was over 10 µM, the HC50 at 4 h [6] was 15.2 µM and the Activity [11] was “Not Active”. It also gave an MIC [7] of over 10 µM, an MIC [8] of over 10 µM and an MIC [9] of over 10 µM.
Work on CC[C@H](C)[C@H](NC(=O)[C@H](C)NC(=O)[C@H](CCCNC(=N)N)NC(=O)[C@H](CCSC)NC(=O)[C@H](C)NC(=O)[C@@H](NC(=O)[C@@H](NC(=O)[C@H](CO)NC(=O)CCCCCNC(=O)[C@H](CO)NC(=O)[C@@H](NC(=O)[C@H](Cc1cnc[nH]1)NC(=O)[C@H](CCC(N)=O)NC(=O)[C@@H](NC(=O)[C@H](C)NC(=O)[C@H](Cc1ccccc1)NC(=O)[C@H](Cc1c[nH]c2ccccc12)NC(=O)[C@H](CCC(N)=O)NC(=O)[C@H](C)NC(=O)[C@H](CCCNC(=N)N)NC(=O)[C@@H](N)[C@@H](C)O)[C@@H](C)CC)[C@@H](C)CC)[C@@H](C)O)[C@@H](C)CC)C(=O)N[C@@H](CC(N)=O)C(=O)N[C@@H](CC(N)=O)C(=O)N[C@@H](Cc1ccc(O)cc1)C(=O)N[C@@H](CCCNC(=N)N)C(=O)N[C@@H](Cc1c[nH]c2ccccc12)C(=O)N[C@@H](CCCNC(=N)N)C(=O)O (H-TRAQWFAIQHIS[Ahx]STIAMRAINNYRWR-OH) yielded an EC50 [1] of 0.82 µM, an MIC [2] of 0.87 µM (≈ 2.88 µg/mL) and an MIC [3] of 1.5 µM (≈ 4.96 µg/mL). It also gave an ED50 [4] of 1.6 µM, an MIC [5] of 1.5 µM (≈ 4.96 µg/mL) and an HC50 at 4 h [6] of 7.3 µM. It also gave an MIC [7] of 1.5 µM (≈ 4.96 µg/mL), an MIC [8] of 0.6 µM (≈ 1.98 µg/mL) and an Activity [10] of under 1 µM. It also gave an MIC [9] of 0.88 µM (≈ 2.91 µg/mL).
Work on CC[C@H](C)[C@H](NC(=O)CNC(=O)[C@@H](NC(=O)[C@H](CCCCN)NC(=O)[C@H](CCCCN)NC(=O)[C@H](Cc1ccccc1)NC(=O)[C@H](CC(C)C)NC(=O)[C@H](CCCCN)NC(=O)[C@H](Cc1c[nH]c2ccccc12)NC(=O)[C@@H](N)CCCCN)[C@@H](C)CC)C(=O)NCC(=O)N[C@@H](C)C(=O)N[C@H](C(=O)N[C@@H](CC(C)C)C(=O)N[C@@H](CCCCN)C(=O)N[C@H](C(=O)N[C@@H](CC(C)C)C(=O)N[C@H](C(=O)N[C@H](C(=O)NCC(=O)N[C@@H](CC(C)C)C(=O)N1CCC[C@H]1C(=O)N[C@@H](C)C(=O)N[C@@H](CC(C)C)C(=O)N[C@H](C(=O)N[C@@H](CO)C(=O)O)[C@@H](C)CC)[C@@H](C)O)[C@@H](C)O)C(C)C)C(C)C yielded an MIC [2] of 0.4 µM (≈ 1.12 µg/mL), an MIC [3] of 1.5 µM (≈ 4.19 µg/mL) and an MIC [5] of 0.6 µM (≈ 1.68 µg/mL). It also gave an HC50 at 4 h [6] of 7.8 µM, an MIC [7] of 1.5 µM (≈ 4.19 µg/mL) and an MIC [8] of 1.1 µM (≈ 3.08 µg/mL). It also gave an MIC [9] of 0.88 µM (≈ 2.46 µg/mL).
H-RPPQFTRAQWFAIQHISLN-OH gave an MIC [2] of over 10 µM, an MIC [3] of over 10 µM and an MIC [5] of over 10 µM. The HC50 at 4 h [6] was 11.2 µM, the Activity [11] was “Not Active” and the Activity [12] was “inactive”. For the same compound, the MIC [7] was over 10 µM, the MIC [8] was over 10 µM and the MIC [9] was over 10 µM.
